Reference: ChEMBL document CHEMBL4052683, “The discovery of benzoxazine sulfonamide inhibitors of NaV1.7: Tools that bridge efficacy and target engagement” (Bioorg Med Chem Lett, 2017)
Active and inactive are the calls of the source. No cut-off for these calls is given here.

Assays:
[1] = molecular target: Sodium channel protein type 9 subunit alpha (Homo sapiens, UniProt Q15858); test: Inhibition of human NaV1.7 expressed in HEK293 cells at holding potential of -125 mV with test potentials to -10 mV by whole cell voltage clamp method; assay type: cell-based
Chain of Sodium channel protein type 9 subunit alpha (Homo sapiens, UniProt Q15858) (Q15858 whole entry): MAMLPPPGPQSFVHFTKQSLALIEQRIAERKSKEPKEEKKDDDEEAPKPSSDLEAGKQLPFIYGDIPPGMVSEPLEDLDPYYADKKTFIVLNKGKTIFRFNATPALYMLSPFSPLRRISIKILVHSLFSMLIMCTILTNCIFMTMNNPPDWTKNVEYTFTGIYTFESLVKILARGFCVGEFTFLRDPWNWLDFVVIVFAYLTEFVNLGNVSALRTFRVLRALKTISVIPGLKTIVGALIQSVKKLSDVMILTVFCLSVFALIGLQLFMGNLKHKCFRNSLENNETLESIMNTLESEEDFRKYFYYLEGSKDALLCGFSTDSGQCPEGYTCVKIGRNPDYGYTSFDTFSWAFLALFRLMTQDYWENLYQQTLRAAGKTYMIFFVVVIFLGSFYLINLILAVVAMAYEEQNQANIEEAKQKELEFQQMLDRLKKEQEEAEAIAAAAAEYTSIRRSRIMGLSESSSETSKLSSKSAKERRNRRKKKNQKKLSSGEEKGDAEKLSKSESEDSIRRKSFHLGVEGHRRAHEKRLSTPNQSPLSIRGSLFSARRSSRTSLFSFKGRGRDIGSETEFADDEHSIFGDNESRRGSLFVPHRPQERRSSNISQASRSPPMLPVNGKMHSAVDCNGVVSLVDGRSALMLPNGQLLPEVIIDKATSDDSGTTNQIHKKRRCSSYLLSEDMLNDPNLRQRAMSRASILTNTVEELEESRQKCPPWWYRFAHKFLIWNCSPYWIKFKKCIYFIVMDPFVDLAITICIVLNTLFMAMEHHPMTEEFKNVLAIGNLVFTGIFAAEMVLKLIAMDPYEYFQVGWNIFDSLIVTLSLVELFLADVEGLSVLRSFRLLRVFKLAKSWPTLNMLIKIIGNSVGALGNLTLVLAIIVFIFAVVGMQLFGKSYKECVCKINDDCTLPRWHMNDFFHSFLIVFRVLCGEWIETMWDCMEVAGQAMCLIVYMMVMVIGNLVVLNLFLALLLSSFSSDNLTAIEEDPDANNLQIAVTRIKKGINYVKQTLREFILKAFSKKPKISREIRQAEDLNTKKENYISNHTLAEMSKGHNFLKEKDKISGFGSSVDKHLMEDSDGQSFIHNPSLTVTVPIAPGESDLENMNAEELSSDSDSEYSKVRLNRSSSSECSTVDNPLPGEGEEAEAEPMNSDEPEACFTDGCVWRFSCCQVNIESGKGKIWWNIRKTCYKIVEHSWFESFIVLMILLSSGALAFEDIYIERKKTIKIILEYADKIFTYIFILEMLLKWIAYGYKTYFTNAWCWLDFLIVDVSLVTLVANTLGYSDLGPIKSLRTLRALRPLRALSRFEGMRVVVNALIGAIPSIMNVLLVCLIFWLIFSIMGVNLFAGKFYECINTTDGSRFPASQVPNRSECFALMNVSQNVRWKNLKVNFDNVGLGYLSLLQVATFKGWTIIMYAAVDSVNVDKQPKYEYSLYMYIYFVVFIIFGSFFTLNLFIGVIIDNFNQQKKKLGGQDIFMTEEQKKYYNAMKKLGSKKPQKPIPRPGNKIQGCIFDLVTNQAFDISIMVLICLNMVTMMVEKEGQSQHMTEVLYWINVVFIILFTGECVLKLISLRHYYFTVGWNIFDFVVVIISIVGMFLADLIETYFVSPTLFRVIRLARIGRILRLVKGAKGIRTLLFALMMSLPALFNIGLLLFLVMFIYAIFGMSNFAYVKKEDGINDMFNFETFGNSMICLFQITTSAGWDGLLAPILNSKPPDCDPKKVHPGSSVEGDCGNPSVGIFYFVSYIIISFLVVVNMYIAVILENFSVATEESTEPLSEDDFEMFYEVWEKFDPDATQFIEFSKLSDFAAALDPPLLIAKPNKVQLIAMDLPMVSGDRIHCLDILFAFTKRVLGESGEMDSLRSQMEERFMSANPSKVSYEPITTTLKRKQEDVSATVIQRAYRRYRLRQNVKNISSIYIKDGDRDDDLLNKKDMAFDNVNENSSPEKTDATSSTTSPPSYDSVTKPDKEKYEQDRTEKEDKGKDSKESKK

[2] = Clearance in rat at 0.5 mg/kg, iv by LC-MS/MS method; assay type: ADME, organism-based; details: in vivo
Procedure, shortened: (§1)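 Male rats got 0.5 mg/kg IV as a DMSO solution. Unbound clearance was taken as rat clearance divided by the unbound fraction from equilibrium dialysis.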

[3] = Clearance in pooled human liver microsomes at 1 uM in presence of NADPH by LC-MS/MS method; assay type: ADME, microsome; details: read-out: CLH
[4] = Unbound fraction in mouse plasma at 5 uM by ultracentrifugation and LC-MS/MS method; assay type: ADME, cell-free
[5] = Inhibition of cynomolgus monkey NaV1.7 by whole cell voltage clamp method; details: Macaca fascicularis
Procedure, shortened: (§2)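 PatchXpress electrophysiology was run with a protocol giving about 20% channel inactivation. At least four concentrations at half-log spacing were applied one at a time, with washout, current recovery and holding voltage reset between each. Data were pooled from at least 10 cells, with 2–3 points per concentration, and fitted with a 4-parameter Hill curve to give one IC50.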

[6] = molecular target: Sodium channel protein type 9 subunit alpha (Mus musculus, UniProt Q62205); test: Inhibition of mouse NaV1.7 by whole cell voltage clamp method; procedure, shortened: as §2
Chain of Sodium channel protein type 9 subunit alpha (Mus musculus, UniProt Q62205) (Q62205 whole entry): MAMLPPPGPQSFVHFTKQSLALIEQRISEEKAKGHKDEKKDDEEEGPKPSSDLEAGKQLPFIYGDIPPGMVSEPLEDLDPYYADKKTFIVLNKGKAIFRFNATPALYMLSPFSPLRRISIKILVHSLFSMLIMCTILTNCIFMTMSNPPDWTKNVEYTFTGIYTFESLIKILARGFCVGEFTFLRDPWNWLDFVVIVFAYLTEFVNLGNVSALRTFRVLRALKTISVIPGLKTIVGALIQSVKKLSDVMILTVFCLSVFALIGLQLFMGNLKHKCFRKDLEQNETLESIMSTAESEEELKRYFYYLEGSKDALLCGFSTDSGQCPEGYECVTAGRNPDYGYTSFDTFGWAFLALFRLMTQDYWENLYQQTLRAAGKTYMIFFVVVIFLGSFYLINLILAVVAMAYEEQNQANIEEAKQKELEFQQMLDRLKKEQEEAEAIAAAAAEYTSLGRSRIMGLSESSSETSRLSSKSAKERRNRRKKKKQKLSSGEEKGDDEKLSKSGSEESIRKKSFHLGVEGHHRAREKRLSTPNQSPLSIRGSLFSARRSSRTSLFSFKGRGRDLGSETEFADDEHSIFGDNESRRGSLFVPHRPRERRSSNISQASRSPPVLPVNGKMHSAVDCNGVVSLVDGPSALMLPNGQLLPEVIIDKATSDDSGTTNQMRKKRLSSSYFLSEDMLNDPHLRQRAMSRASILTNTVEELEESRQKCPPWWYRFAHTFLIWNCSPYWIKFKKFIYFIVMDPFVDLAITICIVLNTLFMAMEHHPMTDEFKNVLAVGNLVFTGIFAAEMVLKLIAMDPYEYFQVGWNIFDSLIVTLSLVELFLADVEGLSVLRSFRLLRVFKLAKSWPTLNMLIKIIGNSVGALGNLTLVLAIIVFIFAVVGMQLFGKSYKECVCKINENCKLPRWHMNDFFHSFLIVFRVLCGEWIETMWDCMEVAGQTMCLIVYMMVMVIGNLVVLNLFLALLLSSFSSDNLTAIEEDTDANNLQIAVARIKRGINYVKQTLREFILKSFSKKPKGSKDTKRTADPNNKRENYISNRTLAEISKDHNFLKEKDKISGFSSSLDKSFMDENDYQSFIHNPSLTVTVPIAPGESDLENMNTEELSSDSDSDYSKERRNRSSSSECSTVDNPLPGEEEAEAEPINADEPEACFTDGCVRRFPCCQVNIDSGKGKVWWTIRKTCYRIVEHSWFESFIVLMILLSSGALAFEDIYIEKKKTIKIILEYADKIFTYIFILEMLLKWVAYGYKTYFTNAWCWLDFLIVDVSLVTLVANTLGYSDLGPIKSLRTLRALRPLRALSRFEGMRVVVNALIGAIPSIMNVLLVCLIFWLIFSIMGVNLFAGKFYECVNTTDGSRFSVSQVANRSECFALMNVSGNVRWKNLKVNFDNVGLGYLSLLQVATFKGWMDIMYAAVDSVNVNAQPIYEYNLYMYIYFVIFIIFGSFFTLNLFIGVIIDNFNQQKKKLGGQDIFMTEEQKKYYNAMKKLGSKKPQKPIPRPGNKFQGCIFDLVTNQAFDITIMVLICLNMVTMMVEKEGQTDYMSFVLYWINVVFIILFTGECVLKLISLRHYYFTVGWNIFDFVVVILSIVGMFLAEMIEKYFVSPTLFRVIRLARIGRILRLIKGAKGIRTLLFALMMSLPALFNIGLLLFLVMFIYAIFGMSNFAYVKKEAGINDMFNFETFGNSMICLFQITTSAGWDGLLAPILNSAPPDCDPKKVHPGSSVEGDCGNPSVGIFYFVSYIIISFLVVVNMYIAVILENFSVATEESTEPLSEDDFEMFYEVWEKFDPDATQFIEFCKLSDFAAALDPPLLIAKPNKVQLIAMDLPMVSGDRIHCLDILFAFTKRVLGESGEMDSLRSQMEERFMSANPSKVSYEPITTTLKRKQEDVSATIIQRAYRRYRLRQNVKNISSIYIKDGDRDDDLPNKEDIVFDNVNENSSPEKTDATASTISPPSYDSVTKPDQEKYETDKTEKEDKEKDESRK

[7] = Protein binding in rat plasma at 5 uM by ultracentrifugation and LC-MS/MS method; assay type: ADME, cell-free; details: read-out: PPB (converted)
[8] = Protein binding in mouse plasma at 5 uM by ultracentrifugation and LC-MS/MS method; assay type: ADME, cell-free; details: read-out: PPB (converted)
[9] = AUC (infinity) in rat at 0.5 mg/kg, iv by LC-MS/MS method; assay type: ADME, organism-based; set-up: dose 0.5 mg/kg, time infinity, route intravenous; details: in vivo; procedure, shortened: as §1
[10] = AUC (infinity) in rat at 10 mg/kg, po by LC-MS/MS method; assay type: ADME, organism-based; set-up: dose 10 mg/kg, route oral, time infinity; details: in vivo
[11] = Half life in rat at 0.5 mg/kg, iv by LC-MS/MS method; assay type: ADME, organism-based; details: in vivo; procedure, shortened: as §1
[12] = Half life in mouse at 30 mg/kg, po by LC-MS/MS method; assay type: ADME, organism-based; details: in vivo
[13] = Volume of distribution in rat at 0.5 mg/kg, iv by LC-MS/MS method; assay type: ADME, organism-based; details: in vivo
[14] = Cmax in rat at 10 mg/kg, po by LC-MS/MS method; assay type: ADME, organism-based; set-up: dose 10 mg/kg, route oral; details: in vivo
[15] = Tmax in mouse at 30 mg/kg, po by LC-MS/MS method; assay type: ADME, organism-based; details: in vivo
[16] = test system: Plasma; test: Plasma concentration in Sprague-Dawley rat model of formalin-induced nociception behavior at 30 mg/kg, po; assay type: ADME, organism-based; details: in vivo
Procedure, shortened: (§3)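 Sprague Dawley rats got 10, 30 or 100 mg/kg PO in 30% (w/v) hydroxypropyl β-cyclodextrin, pH 10.0 with KOH. Total phase II formalin-induced flinches were counted. Morphine sulfate 2 mg/kg SC served as control. Unbound plasma levels were measured and compared with the rat NaV1.7 IC50.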

[17] = test system: Plasma; test: Plasma concentration in Sprague-Dawley rat model of formalin-induced nociception behavior at 100 mg/kg, po; assay type: ADME, organism-based; details: in vivo; procedure, shortened: as §3
[18] = Ratio of unbound plasma concentration in C57BL/6 mouse model of formalin-induced nociception behavior at 100 mg/kg, po to IC50 for mouse Nav1.7 by whole cell voltage clamp method
Procedure, shortened: (§4)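 Male C57BL/6 mice got 30, 60 or 100 mg/kg PO in 30% (w/v) hydroxypropyl β-cyclodextrin in water, pH 10.0 with KOH. Formalin (2%) was injected subcutaneously into the dorsal hind paw, and total phase II paw licking and lifting were scored. Morphine sulfate 3 mg/kg SC served as control. Unbound plasma concentration was divided by the mouse NaV1.7 IC50.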

[19] = Ratio of unbound plasma concentration in C57BL/6 mouse model of histamine-induced pruritus at 100 mg/kg, po to IC50 for mouse Nav1.7 by whole cell voltage clamp method
Procedure, shortened: (§5)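 The formalin arm received 2% formalin subcutaneously into the dorsal hind paw, and total phase II licking and lifting was scored. The pruritus arm was dosed 120 min before histamine (8.15mM, intradermal, nape of neck), and scratch bouts were counted over 0-30 min. Unbound plasma concentration was determined at each dose.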

[20] = test system: Rattus norvegicus; test: Analgesic activity in Sprague-Dawley rat model of formalin-induced nociception behavior assessed as reduction in formalin-evoked paw flinching at 100 mg/kg, po; assay type: functional; procedure, shortened: as §3
[21] = test system: Mus musculus; test: Analgesic activity in C57BL/6 mouse model of formalin-induced nociception behavior assessed as reduction in formalin-evoked paw lifting/licking at 100 mg/kg, po; assay type: functional; procedure, shortened: as §4
[22] = test system: Mus musculus; test: Anti-pruritic activity in C57BL/6 mouse model of histamine-induced pruritus assessed as reduction in histamine-induced scratching at 30 mg/kg, po dosed 120 mins before test; assay type: functional
Procedure, shortened: (§6)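 Male C57BL/6 mice got 30, 60 or 100 mg/kg PO in 30% hydroxypropyl β-cyclodextrin, pH 10.0, 120 min before the test. Histamine (8.15mM) was given intradermally to the nape of the neck just before testing, and scratch bouts were counted over 0–30 min. Diphenhydramine 30 mg/kg PO in water, 90 min before, served as control. Unbound plasma concentrations were measured.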

[23] = test system: Mus musculus; test: Anti-pruritic activity in C57BL/6 mouse model of histamine-induced pruritus assessed as reduction in histamine-induced scratching at 60 mg/kg, po dosed 120 mins before test; assay type: functional; procedure, shortened: as §6
[24] = test system: Mus musculus; test: Anti-pruritic activity in C57BL/6 mouse model of histamine-induced pruritus assessed as reduction in histamine-induced scratching at 100 mg/kg, po dosed 120 mins before test; assay type: functional; procedure, shortened: as §6
[25] = test system: Plasma; test: Unbound plasma concentration in Sprague-Dawley rat model of formalin-induced nociception behavior at 10 mg/kg, po; assay type: ADME, organism-based; details: in vivo
Procedure, shortened: (§7)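 Total phase II formalin-induced flinches were scored. Unbound plasma concentration was determined at each dose and related to the rat NaV1.7 IC50.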

[26] = test system: Plasma; test: Unbound plasma concentration in Sprague-Dawley rat model of formalin-induced nociception behavior at 30 mg/kg, po; assay type: ADME, organism-based; details: in vivo; procedure, shortened: as §7
[27] = test system: Plasma; test: Unbound plasma concentration in Sprague-Dawley rat model of formalin-induced nociception behavior at 100 mg/kg, po; assay type: ADME, organism-based; details: in vivo; procedure, shortened: as §7
[28] = test system: Plasma; test: Unbound plasma concentration in C57BL/6 mouse model of formalin-induced nociception behavior at 100 mg/kg, po; assay type: ADME, organism-based; details: in vivo; procedure, shortened: as §5
[29] = test system: Plasma; test: Unbound plasma concentration in C57BL/6 mouse model of histamine-induced pruritus at 60 mg/kg, po; assay type: ADME, organism-based; details: in vivo; procedure, shortened: as §5
[30] = test system: Plasma; test: Unbound plasma concentration in C57BL/6 mouse model of histamine-induced pruritus at 100 mg/kg, po; assay type: ADME, organism-based; details: in vivo; procedure, shortened: as §5
[31] = molecular target: Histamine H1 receptor (Homo sapiens) (UniProt P35367); test: Displacement of [3H]pyrilamine from human recombinant histamine H1 receptor expressed in HEK293 cells at 10 uM by radioligand displacement assay; assay type: cell-based
[32] = molecular target: Histamine H2 receptor (Homo sapiens) (UniProt P25021); test: Displacement of [125I]APT from human recombinant histamine H2 receptor expressed in CHO cells at 10 uM by radioligand displacement assay; assay type: cell-based
Chain of Histamine H2 receptor (Homo sapiens) (P25021 whole entry): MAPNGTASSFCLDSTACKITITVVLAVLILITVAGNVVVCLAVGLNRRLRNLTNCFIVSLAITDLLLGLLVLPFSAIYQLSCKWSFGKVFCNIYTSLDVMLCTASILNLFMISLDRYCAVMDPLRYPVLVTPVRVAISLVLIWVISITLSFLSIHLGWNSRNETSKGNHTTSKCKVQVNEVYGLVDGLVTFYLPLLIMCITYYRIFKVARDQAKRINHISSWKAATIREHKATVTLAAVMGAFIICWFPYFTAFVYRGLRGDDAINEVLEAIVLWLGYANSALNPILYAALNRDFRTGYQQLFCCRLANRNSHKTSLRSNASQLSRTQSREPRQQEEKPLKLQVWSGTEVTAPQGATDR

[33] = molecular target: Histamine H3 receptor (Homo sapiens) (UniProt Q9Y5N1); test: Displacement of [3H]N-alpha-Me-histamine from human recombinant histamine H3 receptor expressed in CHO cells at 10 uM by radioligand displacement assay; assay type: cell-based
Chain of Histamine H3 receptor (Homo sapiens) (Q9Y5N1 whole entry): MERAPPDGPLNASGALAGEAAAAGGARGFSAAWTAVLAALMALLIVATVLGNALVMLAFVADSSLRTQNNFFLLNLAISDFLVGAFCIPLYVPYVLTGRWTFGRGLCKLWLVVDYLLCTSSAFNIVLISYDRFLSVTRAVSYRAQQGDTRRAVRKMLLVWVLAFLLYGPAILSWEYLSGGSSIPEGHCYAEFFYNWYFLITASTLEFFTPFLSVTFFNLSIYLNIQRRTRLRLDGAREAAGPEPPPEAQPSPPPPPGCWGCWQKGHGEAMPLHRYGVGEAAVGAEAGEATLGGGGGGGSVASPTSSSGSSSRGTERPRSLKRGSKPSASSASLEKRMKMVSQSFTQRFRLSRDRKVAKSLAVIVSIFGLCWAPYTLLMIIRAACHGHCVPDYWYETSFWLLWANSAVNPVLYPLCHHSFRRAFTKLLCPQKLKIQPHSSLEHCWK

[34] = test system: Rattus norvegicus; test: Analgesic activity in Sprague-Dawley rat model of formalin-induced nociception behavior assessed as reduction in formalin-evoked paw flinching at 10 to 100 mg/kg, po; assay type: functional, organism-based; procedure, shortened: as §3

N#Cc1cc(C(F)(F)F)ccc1N1CCOc2cc(S(=O)(=O)Nc3nccs3)c(F)cc21
IC50 [1]: 140 nM | clearance [2]: 10 mL/min/kg | microsomal CLint at 1 µM [3]: < 14 µL/min/mg | fraction unbound at 5 µM [4]: 0.006 | IC50 [5]: 370 nM | IC50 [6]: 60 nM | fraction unbound at 5 µM [7]: 0.015 | fraction unbound at 5 µM [8]: 0.006 | AUC(0-inf) [9]: 1.8 µM·h | AUC(0-inf) [10]: 20 µM·h | half-life [11]: 3.6 h | half-life [12]: 7.1 h | Vd [13]: 2.5 L/kg | Cmax [14]: 950 to 990 nM | Tmax [15]: 2 h | concentration [16]: 4200 nM | concentration [17]: 11000 nM | Ratio [18]: 16 | Ratio [19]: 11 | MPE [20]: 70% | MPE [21]: 77% | MPE [22]: 37% | MPE [23]: 71% | MPE [24]: 80% | Cp(f) [25]: 27 nM | Cp(f) [26]: 65 nM | Cp(f) [27]: 180 nM | Cp(f) [28]: 920 nM | Cp(f) [29]: 660 nM | Cp(f) [30]: 680 nM | inhibition [31]: inactive | inhibition [32]: inactive | inhibition [33]: inactive | inhibition [34]: Dose-dependent effect
